The record followed here is ChEMBL document CHEMBL1123038, “Potential neuroleptic agents. 3. Chemistry and antidopaminergic properties of substituted 6-methoxysalicylamides” (J Med Chem, 1985).

Common to all, as to type: functional
Holding throughout (settings): ip

Experiment [1] deals with Rattus norvegicus. The experiment in a line: Compound was evaluated in vivo for antagonist activity against apomorphine induced behavioral syndrome such as Hyperactivity in rat after intraperitoneal administration; activity value ranges from 0.11-0.16.
For experiment [2], the system named is Rattus norvegicus. The experiment in a line: Compound was evaluated in vivo its antagonist activity against apomorphine induced behavioral syndrome such as Stereotypy in rat after intraperitoneal administration; activity value ranges from 0.52-0.55. In outline:
(§1)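 Male Sprague-Dawley rats (275–325 g) got compound ip (saline, or acetic acid/distilled water vehicle) 60 min ahead of sc apomorphine 1 mg/kg given into the neck. Stereotypy strength was scored 5, 20, 40 and 60 min after apomorphine. […] It was computed by Theil's method with Sen tie correction, using 5–6+ dose levels and 6–8 animals per dose.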

In experiment [3] the test system is Rattus norvegicus. The experiment in a line: Compound was evaluated in vivo its antagonist activity against apomorphine induced behavioral syndrome such as Stereotypy in rat after intraperitoneal administration; activity value ranges from 6.5-6.8. The method in brief:
as §1

Experiment [4] concerns Rattus norvegicus. The experiment in a line: Compound was evaluated in vivo for antagonist activity against apomorphine induced behavioral syndrome such as Hyperactivity in rat after intraperitoneal administration; activity value ranges from 6.0-6.2.
The test system of experiment [5] is Rattus norvegicus. The experiment in a line: Compound was evaluated in vivo for antagonist activity against apomorphine induced behavioral syndrome such as Hyperactivity in rat after intraperitoneal administration; activity value ranges from 0.46-0.49.
Experiment [6] relates to Rattus norvegicus. The experiment in a line: Compound was evaluated in vivo its antagonist activity against apomorphine induced behavioral syndrome such as Stereotypy in rat after intraperitoneal administration; activity value ranges from 1.8-2.2. In outline: as §1
For experiment [7], the system named is Rattus norvegicus. The experiment in a line: Compound was evaluated in vivo for antagonist activity against apomorphine induced behavioral syndrome such as Hyperactivity in rat after intraperitoneal administration; activity value ranges from 0.19-0.20.
In experiment [8] the test system is Rattus norvegicus. The experiment in a line: Compound was evaluated in vivo its antagonist activity against apomorphine induced behavioral syndrome such as Stereotypy in rat after intraperitoneal administration activity value ranges from 0.81-0.95. The method in brief: as §1
For experiment [9], the system named is Rattus norvegicus. The experiment in a line: Compound was evaluated in vivo its antagonist activity against apomorphine induced behavioral syndrome such as Stereotypy in rat after intraperitoneal administration; activity value ranges from 2.82-3.02. In outline:
as §1

The subject of experiment [10] is Rattus norvegicus. The experiment in a line: Compound was evaluated in vivo for antagonist activity against apomorphine induced behavioral syndrome such as Hyperactivity in rat after intraperitoneal administration; activity value ranges from 1.58-1.78.
Experiment [11] relates to Rattus norvegicus. The experiment in a line: Compound was evaluated in vivo for antagonist activity against apomorphine induced behavioral syndrome such as Hyperactivity in rat after intraperitoneal administration; activity value ranges from 0.42-0.43.
Experiment [12] relates to Rattus norvegicus. The experiment in a line: Compound was evaluated in vivo its antagonist activity against apomorphine induced behavioral syndrome such as Stereotypy in rat after intraperitoneal administration; activity value ranges from 0.65-0.66. The method in brief:
as §1

In experiment [13] the test system is Rattus norvegicus. The experiment in a line: Compound was evaluated in vivo its antagonist activity against apomorphine induced behavioral syndrome such as Stereotypy in rat after intraperitoneal administration.
Experiment [14] relates to Rattus norvegicus. The experiment in a line: Compound was evaluated in vivo for antagonist activity against apomorphine induced behavioral syndrome such as Hyperactivity in rat after intraperitoneal administration; activity value ranges from 0.27-0.35. The method in brief: (§2)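 Male Sprague-Dawley rats (275–325 g) received test compound ip (in saline, or acetic acid plus distilled water) 60 min before apomorphine 1 mg/kg sc into the neck. Behaviour was scored at 5, 20, 40 and 60 min after apomorphine.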

In experiment [15] the test system is Rattus norvegicus. The experiment in a line: Compound was evaluated in vivo its antagonist activity against apomorphine induced behavioral syndrome such as Stereotypy in rat after intraperitoneal administration; activity value ranges from 7.6-8.3. The method in brief: as §1
For experiment [16], the system named is Rattus norvegicus. The experiment in a line: Compound was evaluated in vivo for antagonist activity against apomorphine induced behavioral syndrome such as Hyperactivity in rat after intraperitoneal administration; activity value ranges from 0.36-0.43.
In experiment [17] the test system is Rattus norvegicus. The experiment in a line: Compound was evaluated in vivo for antagonist activity against apomorphine induced behavioral syndrome such as Hyperactivity in rat after intraperitoneal administration; activity value ranges from 0.45-0.49.
In experiment [18] the test system is Rattus norvegicus. The experiment in a line: Compound was evaluated in vivo its antagonist activity against apomorphine induced behavioral syndrome such as Stereotypy in rat after intraperitoneal administration; activity value ranges from 0.56-0.95. The method in brief:
as §1

In experiment [19] the test system is Rattus norvegicus. The experiment in a line: Compound was evaluated in vivo for antagonist activity against apomorphine induced behavioral syndrome such as Hyperactivity in rat after intraperitoneal administration; activity value ranges from 0.054-0.055.
Experiment [20] relates to Rattus norvegicus. The experiment in a line: Compound was evaluated in vivo its antagonist activity against apomorphine induced behavioral syndrome such as Stereotypy in rat after intraperitoneal administration; activity value ranges from 0.30-0.33. In outline: as §1
In experiment [21] the test system is Rattus norvegicus. The experiment in a line: Compound was evaluated in vivo its antagonist activity against apomorphine induced behavioral syndrome such as Stereotypy in rat after intraperitoneal administration; activity value ranges from 0.89-1.02. In outline: as §1
The test system of experiment [22] is Rattus norvegicus. The experiment in a line: Compound was evaluated in vivo for antagonist activity against apomorphine induced behavioral syndrome such as Hyperactivity in rat after intraperitoneal administration; activity value ranges from 1.15-1.26.
Experiment [23] relates to Rattus norvegicus. The experiment in a line: Compound was evaluated in vivo for antagonist activity against apomorphine induced behavioral syndrome such as Hyperactivity in rat after intraperitoneal administration; activity value ranges from 0.14-0.18.
In experiment [24] the test system is Rattus norvegicus. The experiment in a line: Compound was evaluated in vivo its antagonist activity against apomorphine induced behavioral syndrome such as Stereotypy in rat after intraperitoneal administration; activity value ranges from 0.74-0.87. The method in brief: as §1
Experiment [25] relates to Rattus norvegicus. The experiment in a line: Compound was evaluated in vivo its antagonist activity against apomorphine induced behavioral syndrome such as Stereotypy in rat after intraperitoneal administration; activity value ranges from 15.1-15.8. In outline: as §1
The test system of experiment [26] is Rattus norvegicus. The experiment in a line: Compound was evaluated in vivo for antagonist activity against apomorphine induced behavioral syndrome such as Hyperactivity in rat after intraperitoneal administration; activity value ranges from 2.7-3.8.
Experiment [27] concerns Rattus norvegicus. The experiment in a line: Compound was evaluated in vivo for antagonist activity against apomorphine induced behavioral syndrome such as Hyperactivity in rat after intraperitoneal administration; activity value ranges from 0.78-1.07.
Experiment [28] has as its system Rattus norvegicus. The experiment in a line: Compound was evaluated in vivo its antagonist activity against apomorphine induced behavioral syndrome such as Stereotypy in rat after intraperitoneal administration; activity value ranges from 13.8-14.1. In outline:
as §1

Experiment [29] concerns Rattus norvegicus. The experiment in a line: Compound was evaluated in vivo for antagonist activity against apomorphine induced behavioral syndrome such as Hyperactivity in rat after intraperitoneal administration; activity value ranges from 1.07-1.15.
The test system of experiment [30] is Rattus norvegicus. The experiment in a line: Compound was evaluated in vivo its antagonist activity against apomorphine induced behavioral syndrome such as Stereotypy in rat after intraperitoneal administration; activity value ranges from 2.0-2.0. The method in brief: as §1
Experiment [31] has as its system Rattus norvegicus. The experiment in a line: Compound was evaluated in vivo its antagonist activity against apomorphine induced behavioral syndrome such as Stereotypy in rat after intraperitoneal administration; activity value ranges from 2.4-2.7. The method in brief: as §1
For experiment [32], the system named is Rattus norvegicus. The experiment in a line: Compound was evaluated in vivo for antagonist activity against apomorphine induced behavioral syndrome such as Hyperactivity in rat after intraperitoneal administration; activity value ranges from 0.65-0.85.
For experiment [33], the system named is Rattus norvegicus. The experiment in a line: Compound was evaluated in vivo for antagonist activity against apomorphine induced behavioral syndrome such as Hyperactivity in rat after intraperitoneal administration; activity value ranges from 5.2-6.9.
Experiment [34] relates to Rattus norvegicus. The experiment in a line: Compound was evaluated in vivo its antagonist activity against apomorphine induced behavioral syndrome such as Stereotypy in rat after intraperitoneal administration; activity value ranges from 0.24-0.25. The method in brief:
as §1

Experiment [35] relates to Rattus norvegicus. The experiment in a line: Compound was evaluated in vivo for antagonist activity against apomorphine induced behavioral syndrome such as Hyperactivity in rat after intraperitoneal administration; activity value ranges from 0.11-0.13. In outline: as §2

`CCN1CCC[C@H]1CNC(=O)c1c(OC)ccc(I)c1O` [IOLOPRIDE]: the median effective dose (ED50) stood at 0.15 µmol/kg in experiment [1] and 0.54 µmol/kg in [2]. On to `CCN1CCC[C@H]1CNC(=O)c1c(O)ccc(Br)c1OC`, for which the ED50 in experiment [3] was determined as 6.6 µmol/kg; in experiment [4], 6.2 µmol/kg. With `CCOc1c(Br)ccc(OC)c1C(=O)NC[C@@H]1CCCN1CC`, the median effective dose (ED50) in [5] was 0.47 µmol/kg; in experiment [6] it was 1.9 µmol/kg.

As for `CCN1CCC[C@H]1CNC(=O)c1c(OC)ccc(Cl)c1O`, the ED50 in experiment [7] stood at 0.2 µmol/kg; in [8], 0.87 µmol/kg. Consider `CCN1CCC[C@H]1CNC(=O)c1c(OC)ccc(Br)c1O` (stereo in doubt; 26), for which the 50% effective dose (ED50) in [9] amounted to 0.32 µmol/kg; in experiment [10], 0.055 µmol/kg. With `CCCN1CCC[C@H]1CNC(=O)c1c(OC)ccc(Br)c1O`, the values for the ED50 in [11] and in experiment [12] were 0.43 µmol/kg and 0.66 µmol/kg, respectively.

On to `O=C(CCCN1CCC(O)(c2ccc(Cl)cc2)CC1)c1ccc(F)cc1` [HALOPERIDOL], for which the results for the 50% effective dose (ED50) in [13] and in [14] were 0.27 µmol/kg and 0.29 µmol/kg, respectively. For `CCN1CCC[C@H]1CNC(=O)c1c(O)cccc1OC`, the ED50 came to 7.8 µmol/kg in experiment [15] and 0.4 µmol/kg in experiment [16]. On to `CCc1ccc(O)c(C(=O)NC[C@@H]2CCCN2CC)c1OC`, for which the ED50 in experiment [17] turned out to be 0.47 µmol/kg; in experiment [18], 0.79 µmol/kg.

Regarding `CCN1CCC[C@H]1CNC(=O)c1c(OC)ccc(Br)c1O` (stereo in doubt; 11), the ED50 was 0.055 µmol/kg in experiment [19] and 0.32 µmol/kg in experiment [20]. For the molecule `CCN1CCC[C@H]1CNC(=O)c1c(OC)ccc(C)c1O`, the 50% effective dose (ED50) in [21] is 0.95 µmol/kg; in [22], 1.23 µmol/kg. For the molecule `CCCc1ccc(OC)c(C(=O)NC[C@@H]2CCCN2CC)c1O`, the ED50 in experiment [23] came out at 0.16 µmol/kg; in experiment [24], 0.79 µmol/kg. `CCCN1CCC[C@H]1CNC(=O)c1c(OC)ccc(Br)c1OC`: the median effective dose (ED50) in [25] stood at 15.5 µmol/kg; in experiment [26], 3.4 µmol/kg. Consider `CCc1ccc(OC)c(C(=O)NC[C@@H]2CCCN2CC)c1OC`, for which the median effective dose (ED50) turned out to be 0.95 µmol/kg in experiment [27] and 14.1 µmol/kg in experiment [28]. Regarding `CCN1CCC[C@H]1CNC(=O)c1c(OC)ccc(I)c1OC`, the median effective dose (ED50) in [29] was determined as 1.12 µmol/kg; in [30], 2.1 µmol/kg. Consider `CCN1CCC[C@H]1CNC(=O)c1c(O)ccc(Cl)c1OC`, for which the median effective dose (ED50) in [31] amounted to 2.5 µmol/kg; in experiment [32], 0.78 µmol/kg.

For the molecule `CCN1CCC[C@H]1CNC(=O)c1c(OC)ccc(Cl)c1OC`, the ED50 in [33] was found to be 6.3 µmol/kg. Take `CCc1ccc(OC)c(C(=O)NC[C@@H]2CCCN2CC)c1O`: the median effective dose (ED50) in experiment [34] is 0.25 µmol/kg; in experiment [35] it was 0.12 µmol/kg.

Broadly, the ED50 is the midpoint of the dose-response relation.
